# Compounds with a hit are over-represented: about 1.8% of the library has one in this group of screens.
# CHRM4 agonist = CHRM4 agonism in calcium assay | 360,000 compounds, 0.14% hits | CHO-K1 hM4/Gqi5, Fluo-8 calcium fluorescence; vehicle 0%, full acetylcholine response 100% | AID 624127 | activation, % at 3 µM;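 active = activation above the run mean over all test wells plus 3 SD, cut at about 32% in these data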;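 note: peak over basal fluorescence ratio per well then scaled between controls; 0% = DMSO wells and 100% = acetylcholine at EC100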
# M4 PAM = positive allosteric modulators of human muscarinic M4 receptor | P08173 | CHO-K1 hM4/Gqi5, Fluo-8 calcium fluorescence, ACh EC20; 0% = ACh EC20, 100% = maximal ACh | activation, % at 3 µM | 360,000 compounds, 0.4% hits | AID 624126;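 active = activation above its plate's cutoff, the mean activation of sample wells plus 3 SD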
# M5 PAM = CHRM5 positive allosteric modulation | P08912 | CHO-K1 hM5, Fluo-8 calcium, ACh EC20 PAM; 0% = ACh EC20, 100% = ACh EC100 | activation, % at 3 µM | 360,000 compounds, 0.3% hits | AID 624038;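 active = activation above the run cutoff, the mean activation of all test compounds plus 3 SD, cut at about 18% in these data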
# Target sequence (P08912 whole entry, looked up): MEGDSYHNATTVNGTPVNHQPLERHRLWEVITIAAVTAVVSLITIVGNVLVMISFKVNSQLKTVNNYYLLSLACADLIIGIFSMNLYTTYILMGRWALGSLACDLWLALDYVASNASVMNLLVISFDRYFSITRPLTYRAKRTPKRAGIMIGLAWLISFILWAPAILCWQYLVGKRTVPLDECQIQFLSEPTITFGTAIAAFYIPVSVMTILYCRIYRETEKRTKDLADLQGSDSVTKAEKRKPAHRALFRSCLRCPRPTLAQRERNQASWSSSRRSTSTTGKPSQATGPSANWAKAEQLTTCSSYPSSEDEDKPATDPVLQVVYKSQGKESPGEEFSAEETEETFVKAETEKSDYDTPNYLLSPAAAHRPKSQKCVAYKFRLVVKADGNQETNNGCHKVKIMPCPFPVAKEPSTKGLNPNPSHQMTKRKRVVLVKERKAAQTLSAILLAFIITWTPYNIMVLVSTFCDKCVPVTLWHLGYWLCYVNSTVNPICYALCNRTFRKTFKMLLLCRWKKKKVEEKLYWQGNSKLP
#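 Probe or stimulus: acetylcholine, EC20 level; Assay system: human M5 receptor in CHO-K1 cells; Schedule: compound preincubation 140 s before EC20 acetylcholine addition; Technique: intracellular calcium via Fluo-8 fluorescence; Dosing: single-point, 3 µM nominal; Read-out basis: percent activation from peak-over-basal fluorescence ratio, scaled EC20-to-EC100 acetylcholine; Repeats: one well per compound, no replicates.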
# M5 ag = CHRM5 agonism in calcium assay; CHO-K1 hM5 cells, Fluo-8 calcium fluorescence; 0% DMSO wells, 100% maximal acetylcholine response; activation, % at 3 µM; 360,000 compounds, 0.19% hits; AID 624037;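 active = activation above the run's mean over test compounds plus 3 SD, cut at about 23% in these data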;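 note: signal is peak over basal fluorescence ratio across the kinetic read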
# CHRM5 antagonist = antagonists of human muscarinic M5 receptor (CHRM5); AID 624040; CHO-hM5 cells, Fluo-8 calcium fluorescence, ACh EC80; 360,000 compounds, 0.59% hits; inhibition, % at 3 µM;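 active = inhibition above a per-plate cutoff, the mean of that plate's test compounds plus 3 SD, cut at about 27% in these data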;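 note: 0% = acetylcholine EC80 with DMSO and 100% = DMSO without agonist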
# M4 antag = blocks acetylcholine activation of human M4 receptor | 360,000 compounds, 0.73% hits | inhibition, % at 3 µM | P08173 | CHO-hM4 cells, ACh EC80, Fluo-8 calcium fluorescence;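 active = inhibition above its plate's cutoff, the mean inhibition of sample wells plus 3 SD, cut at about 27% in these data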;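 note: 0% = acetylcholine EC80 with DMSO and 100% = DMSO without agonist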
# * marks the source's active call; other numbers are inactive results.
SMILES,CHRM4 agonist,M4 PAM,M5 PAM,M5 ag,CHRM5 antagonist,M4 antag
CN1C(=O)N(CC(=O)NCc2ccc(Cl)cc2Cl)C(=O)C12CCCCC2,1,0,-8,-2,8,6
C[C@H](OC(=O)c1[nH]cnc1C(=O)N1CCN(C(=O)OC(C)(C)C)CC1)c1ccccc1,1,3,0,-3,11,-7
O=C1/C(=C\c2c(NCCOCCO)nc3ccccn3c2=O)SC(=S)N1Cc1ccco1,19,-12,-10,60*,19,24
O=c1c(/C=C(\O)c2ccccc2)nc2ccccc2n1-c1ccccc1,26,4,-1,-1,5,39*
CCOC(=O)C1CCN(S(=O)(=O)c2cn(C)c(C)n2)CC1,0,0,-5,-2,5,-5
CCOCCCNC(=O)Cn1ncc2c(=O)oc3ccccc3c21,4,2,-4,1,5,39*
O=C(NCCCNC(=O)c1cnccn1)c1ccc(Cl)cc1,2,1,0,-3,17,0
CC(C)C[C@@]12C(=O)N(c3cccc(Cl)c3)C(=O)N1[C@H](c1ccc(Br)cc1)[C@@H]1C(=O)N(C(C)(C)C)C(=O)[C@@H]12,1,3,-1,0,8,6
CCOC(=O)c1cnc2ccc(Cl)cc2c1NCCN(C)C,4,27*,0,-2,5,4
CC(/C=N/NC(=O)c1nnn(-c2nonc2N)c1C(C)C)=C\c1ccco1,2,17*,7,0,-3,8
Cc1ccc(N(C(=O)c2csnn2)C(C(=O)NC2CCCCC2)c2ccncc2)c(C)c1 (stereo not given),0,5,-3,-3,9,-16
CN(C(=O)CO/N=C/c1ccc(OC(F)F)cc1)C1CCS(=O)(=O)C1 (stereo not given),1,1,19*,4,-6,-2
COc1ccc(S(=O)(=O)N2CCCCC2)cc1NC(=O)CN(Cc1ccco1)Cc1ccco1,20,-15,-44,-3,43*,27*
CCOC(=O)C1CCCN(C(=O)Cc2c(C(=O)O)[nH]c3ccccc23)C1 (stereo not given),1,-7,-6,38*,-9,9
Cc1[nH]c(C)c(S(=O)(=O)NCc2ccc(Cl)cc2)c1C(=O)N1CCCC1,13,-2,-10,-3,16,3
CC(=O)c1ccccc1OCC(O)CN1CCN(C(c2ccccc2)c2ccccc2)CC1 (stereo not given),1,-23,-31,-11,17,35*
O=c1[nH]c(C2CCN(S(=O)(=O)c3ccc(F)cc3)CC2)nc2c1nnn2Cc1ccc2c(c1)OCCO2,-1,-12,-3,-7,0,81*
CCN(CC)C1=NC=CC(c2ccccc2)=CC1C (stereo not given),2,-32,-12,-7,8,39*
NC(=O)COC(=O)c1ccc(S(=O)(=O)NCc2ccco2)cc1,1,20*,8,-1,10,-11
C=CC[C@@H](CC(=O)N[C@@H](CO)Cc1ccccc1)C(=O)N[C@@H](COC(=O)[C@@H](CC=C)Cc1ccc(F)cc1)Cc1ccccc1,2,7,-18,4,18,-4
CC1CN(C)C(C)CC1OC(=O)C(c1ccccc1)c1ccccc1 (stereo not given),1,-15,-29,-17,68*,61*
Cn1c(Cc2ccccc2)nnc1SCc1nc2ccccc2c(=O)[nH]1,2,5,7,0,-9,-9
Cc1ccc(N2C(=O)CSC2c2c(F)cccc2Cl)cc1 (stereo not given),-4,-30,-17,-7,68*,86*
O=C(Nc1ccc(Oc2ccccc2)nc1)C1CCCCN1Cc1ccc(OCCO)cc1 (stereo not given),1,-6,7,-8,-4,4
CC(=O)N1CCN=C1SCc1c(F)cccc1Cl,2,20*,2,3,0,-13
SMILES,CHRM4 agonist,M4 PAM,M5 PAM,M5 ag,CHRM5 antagonist,M4 antag
CC(=O)Nc1ccc(OCC(=O)c2ccc(C)cc2C)cc1,3,-3,3,3,0,2
CC1(C)Oc2cc3oc(=O)ccc3c3c2C2C1CCC(C)(O3)C2O (stereo not given),0,4,0,4,-1,-7
CCN(CC)CCOC(=O)C1(C2CCCCC2)CCCCC1,2,-16,-19,-2,99*,98*
CCN(CC(=O)Nc1c(F)cccc1F)C(=O)c1nc2nc(C)cc(C)n2n1,0,0,0,1,9,-6
CCc1ccc(OCc2nnc(SCc3ccc(C(=O)O)cc3)o2)cc1,4,27*,-3,-1,-2,-8
CC(C)CC(=O)Nc1ccc(S(=O)(=O)N2CCCC2)cc1,1,-6,-3,-5,28*,9
COc1cccc(C(C(=O)NC2CCCC2)N(C(=O)c2ccco2)c2ccc(NC(C)=O)cc2)c1OC (stereo not given),2,21*,-1,-4,12,-9
COC(=O)C1=C(N)OC2=C(C(=O)CC(C)(C)C2)C1c1cccs1 (stereo not given),1,20*,4,-3,-1,-7
C/C=C/c1ccc(OCC(=O)N(CCOC)c2c(N)n(CCCC)c(=O)[nH]c2=O)c(OC)c1,0,1,-4,-3,3,-2
COc1ccc(N2CCN(C(=O)c3cccn4c(=O)c5ccccc5nc34)CC2)cc1,1,4,-3,3,3,-3
NS(=O)(=O)c1ccc(Nc2nc(-c3ccc(O)cc3)cs2)cc1,2,-11,-11,1,12,19
Cc1cc(C)cc(OCC(O)CN2C(=O)NC(C)(C)C2=O)c1 (stereo not given),2,5,-3,3,-6,-9
COc1ccc(/C=C2\SC(=O)N(CC(=O)NCCC(C)C)C2=O)cc1OC,1,-1,19*,7,-10,-1
O=C(OCC(=O)N1CCN(C(=O)c2ccco2)CC1)c1cc(-c2cccc(Br)c2)nc2ccccc12,9,-23,-8,6,12,28*
Cc1cccc(/C=N/n2c(C)cc(C)c(C#N)c2=O)c1,2,41*,5,-1,-1,26
CCCCN1C(=O)C(CC(=O)NCC2CCCCC2)CC(C(=O)N2CCOCC2)=C1C (stereo not given),1,10,7,0,-1,-16
O=C1C=CC2(C=C1)O[C@H](Cc1ccccc1)[C@@H](Cc1ccccc1)O2,2,-7,-1,4,16,62*
CCc1nn(CC(=O)NC(C)CCc2ccccc2)c(=O)c2cc3cc(F)ccc3n12 (stereo not given),2,-3,-3,-4,10,1
CNC(=O)CN(c1ccc(OC)cc1)S(=O)(=O)c1ccc(F)cc1,0,20*,28*,-6,-7,-11
CC(C)OP(=O)(OC(C)C)C(O)c1ccc(N(C)C)cc1 (stereo not given),2,4,1,3,8,-4
CC1(C(=O)NS(=O)(=O)Cc2cccc(Cl)c2)CCN1C(=O)C/C=C/c1ccccc1 (stereo not given),1,3,-1,1,4,-3
O=c1c(Cl)c(N2CCNCC2)cnn1C12CC3CC(CC(C3)C1)C2,0,-21,-6,-11,11,31*
